According to ChEMBL document CHEMBL5303300, “EUbOPEN Chemogenomics Library - Multiplex” (2023):
“And” between values parts separate entries of the source, which are not always exact repeats. Equal entries are not always repeated.

Columns and labels:
U2OS = test: Multiplex assay against U2OS; type: toxicity, cell-based; details: human, number of replicates 2
Outline: (§1)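 At seeding, live cells were stained with Hoechst33342, BioTracker Green Microtubule Cytoskeleton Dye, MitoTracker Red and Annexin V Alexa Fluor 680. After compound addition they were imaged on a CQ1 microscope at 37°C and 5% CO2, and CellPathfinder machine-learning gating sorted them into Hoechst high-intensity objects or normal cells, with normal cells further split into healthy, pyknosed or fragmented nuclei and pyknosed cells into mitotic or apoptotic. Tubulin, mitochondrial-mass and membrane-permeability phenotypes are given as per cents of cells with healthy nuclei.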

HEK-293T = test: Multiplex assay against HEK293T; type: toxicity, cell-based; details: human, number of replicates 2; outline: as §1
[1] = 24 h, 1 µM, compound concentration 1 uM
[2] = 24 h, 10 µM, compound concentration 10 uM
[3] = 48 h, 1 µM, compound concentration 1 uM
[4] = 48 h, 10 µM, compound concentration 10 uM
[5] = 12 h, 1 µM, compound concentration 1 uM
[6] = 12 h, 10 µM, compound concentration 10 uM

CN(C)C/C=C/C(=O)Nc1cccc(S(=O)(=O)N2CCC(NC(=O)c3n[nH]cc3NC(=O)c3c(Cl)cc(Cl)cc3Cl)CC2)c1
Population Tubulin-Different-Phenotype (%) (U2OS; [1]): 86% and 59%
Population Apoptotic (%) (U2OS; [2]): 97%
Population Fragmented Nuclei (%) (U2OS; [2]): 11% and 9%
Population Healthy Nuclei (%) (U2OS; [2]): 4% and 3%
Population Hoechst High Intensity Objects (%) (U2OS; [2]): 0% and 2%
Population Membrane Permeable-Phenotype (%) (U2OS; [2]): 100% and 83%
Population Mitochondria Different-Phenotype (%) (U2OS; [2]): 100% and 83%
Population Mitotic Cells (%) (U2OS; [2]): 2%
Population Normal (%) (U2OS; [2]): 100% and 97%
Population Pyknosed Nuclei (%) (U2OS; [2]): 84% and 87%
Population Tubulin-Different-Phenotype (%) (U2OS; [2]): 100%
Population Apoptotic (%) (U2OS; [3]): 76% and 97%
Population Healthy Nuclei (%) (U2OS; [3]): 9% and 17%
Population Hoechst High Intensity Objects (%) (U2OS; [3]): 4% and 5%
Population Normal (%) (U2OS; [3]): 95% and 94%
Population Pyknosed Nuclei (%) (U2OS; [3]): 60% and 74%
Population Tubulin-Different-Phenotype (%) (U2OS; [3]): 100% and 82%
Population Apoptotic (%) (U2OS; [4]): 93%
Population Fragmented Nuclei (%) (U2OS; [4]): 0% and 6%
Population Healthy Nuclei (%) (U2OS; [4]): 23% and 10%
Population Hoechst High Intensity Objects (%) (U2OS; [4]): 0% and 1%
Population Membrane Permeable-Phenotype (%) (U2OS; [4]): 90% and 94%
Population Mitochondria Different-Phenotype (%) (U2OS; [4]): 90% and 72%
Population Mitotic Cells (%) (U2OS; [4]): 6%
Population Normal (%) (U2OS; [4]): 100% and 98%
Population Pyknosed Nuclei (%) (U2OS; [4]): 76% and 83%
Population Tubulin-Different-Phenotype (%) (U2OS; [4]): 100% and 88%
Population Apoptotic (%) (HEK-293T; [5]): 38% and 72%
Population Fragmented Nuclei (%) (HEK-293T; [5]): 3% and 4%
Population Healthy Nuclei (%) (HEK-293T; [5]): 89% and 87%
Population Hoechst High Intensity Objects (%) (HEK-293T; [5]): 10%
Population Membrane Permeable-Phenotype (%) (HEK-293T; [5]): 2% and 1%
Population Mitochondria Different-Phenotype (%) (HEK-293T; [5]): 49% and 45%
Population Mitotic Cells (%) (HEK-293T; [5]): 61% and 28%
Population Normal (%) (HEK-293T; [5]): 89%
Population Pyknosed Nuclei (%) (HEK-293T; [5]): 6% and 7%
Population Tubulin-Different-Phenotype (%) (HEK-293T; [5]): 86% and 90%
Total Cell Count (HEK-293T; [5]): 376 and 356
Population Apoptotic (%) (HEK-293T; [6]): 87% and 90%
Population Fragmented Nuclei (%) (HEK-293T; [6]): 2% and 4%
Population Healthy Nuclei (%) (HEK-293T; [6]): 84% and 79%
Population Hoechst High Intensity Objects (%) (HEK-293T; [6]): 16% and 14%
Population Membrane Permeable-Phenotype (%) (HEK-293T; [6]): 5% and 1%
Population Mitochondria Different-Phenotype (%) (HEK-293T; [6]): 87% and 88%
Population Mitotic Cells (%) (HEK-293T; [6]): 12% and 9%
Population Normal (%) (HEK-293T; [6]): 83% and 85%
Population Pyknosed Nuclei (%) (HEK-293T; [6]): 13% and 16%
Population Tubulin-Different-Phenotype (%) (HEK-293T; [6]): 96% and 97%
Total Cell Count (HEK-293T; [6]): 417 and 374
Population Apoptotic (%) (HEK-293T; [1]): 80%
Population Fragmented Nuclei (%) (HEK-293T; [1]): 2% and 3%
Population Healthy Nuclei (%) (HEK-293T; [1]): 90% and 85%
Population Hoechst High Intensity Objects (%) (HEK-293T; [1]): 13% and 11%
Population Membrane Permeable-Phenotype (%) (HEK-293T; [1]): 1% and 0%
Population Mitochondria Different-Phenotype (%) (HEK-293T; [1]): 70% and 63%
Population Mitotic Cells (%) (HEK-293T; [1]): 19% and 20%
Population Normal (%) (HEK-293T; [1]): 86% and 88%
Population Pyknosed Nuclei (%) (HEK-293T; [1]): 7% and 10%
Population Tubulin-Different-Phenotype (%) (HEK-293T; [1]): 87% and 89%
Total Cell Count (HEK-293T; [1]): 336 and 325
Population Apoptotic (%) (HEK-293T; [2]): 94% and 91%
Population Fragmented Nuclei (%) (HEK-293T; [2]): 2% and 4%
Population Healthy Nuclei (%) (HEK-293T; [2]): 64% and 53%
Population Hoechst High Intensity Objects (%) (HEK-293T; [2]): 19% and 22%
Population Membrane Permeable-Phenotype (%) (HEK-293T; [2]): 3% and 4%
Population Mitochondria Different-Phenotype (%) (HEK-293T; [2]): 93% and 90%
Population Mitotic Cells (%) (HEK-293T; [2]): 6% and 8%
Population Normal (%) (HEK-293T; [2]): 80% and 77%
Population Pyknosed Nuclei (%) (HEK-293T; [2]): 32% and 42%
Population Tubulin-Different-Phenotype (%) (HEK-293T; [2]): 71% and 67%
Total Cell Count (HEK-293T; [2]): 381 and 319
Population Apoptotic (%) (HEK-293T; [3]): 92% and 73%
Population Fragmented Nuclei (%) (HEK-293T; [3]): 3% and 2%
Population Healthy Nuclei (%) (HEK-293T; [3]): 86% and 82%
Population Hoechst High Intensity Objects (%) (HEK-293T; [3]): 20% and 12%
Population Membrane Permeable-Phenotype (%) (HEK-293T; [3]): 1%
Population Mitochondria Different-Phenotype (%) (HEK-293T; [3]): 75% and 81%
Population Normal (%) (HEK-293T; [3]): 79% and 87%
Population Pyknosed Nuclei (%) (HEK-293T; [3]): 10% and 15%
Population Tubulin-Different-Phenotype (%) (HEK-293T; [3]): 85% and 91%
Total Cell Count (HEK-293T; [3]): 328 and 309
Population Apoptotic (%) (HEK-293T; [4]): 78% and 71%
Population Fragmented Nuclei (%) (HEK-293T; [4]): 6%
Population Healthy Nuclei (%) (HEK-293T; [4]): 30% and 25%
Population Hoechst High Intensity Objects (%) (HEK-293T; [4]): 14%
Population Membrane Permeable-Phenotype (%) (HEK-293T; [4]): 3% and 7%
Population Mitochondria Different-Phenotype (%) (HEK-293T; [4]): 90% and 76%
Population Mitotic Cells (%) (HEK-293T; [4]): 21% and 28%
Population Normal (%) (HEK-293T; [4]): 85%
Population Pyknosed Nuclei (%) (HEK-293T; [4]): 62% and 68%
Population Tubulin-Different-Phenotype (%) (HEK-293T; [4]): 65% and 78%
Total Cell Count (HEK-293T; [4]): 442 and 399
